Data published in ChEMBL document CHEMBL4229376, “Optimization of the pharmacokinetic properties of potent anti-trypanosomal triazine derivatives” (Eur J Med Chem, 2018).
Calls of active or inactive are those of the source. No cut-off for these calls is given here.

Legend:
[1] = tested on: Trypanosoma brucei brucei; assay: Antitrypanosomal activity against suramin-sensitive Trypanosoma brucei brucei Squib 427 after 72 hrs by resazurin dye-based fluorimetric analysis; type: functional, organism-based; conditions: Squib 427, 72 h
[2] = Cytotoxicity against human MRC5 SV2 cells after 72 hrs by resazurin dye-based fluorimetric analysis; type: cell-based; conditions: MRC-5 SV2, 72 h
Peritoneal macrophage = assay: Cytotoxicity against mouse primary peritoneal macrophages after 72 hrs by resazurin dye-based fluorimetric analysis; type: cell-based
Plasmodium falciparum = assay: Antiplasmodial activity against chloroquine-resistant Plasmodium falciparum K1 infected in human erythrocytes after 72 hrs by Malstat reagent-based spectrophotometric analysis; type: functional, organism-based; conditions: K1, 72 h
Leishmania infantum = assay: Antileishmanial activity against Leishmania infantum MHOM/MA (BE)/67 amastigotes infected in primary peritoneal mouse macrophages after 120 hrs by giemsa staining-based microscopic analysis; type: functional, organism-based; conditions: MHOM/MA (BE)/67, 120 h
Trypanosoma cruzi = assay: Antitrypanosomal activity against nifurtimox-sensitive Trypanosoma cruzi Tulahuen CL2 infected in human MRC5 SV2 cells assessed as reduction in parasite burden after 168 hrs by CPRG and Nonidet based spectrophotometric analysis; type: functional, organism-based; conditions: Tulahuen CL2, MRC-5 SV2, 168 h
[3] = Drug metabolism in mouse liver microsomes assessed as CYP450 mediated compound […] by measuring parent compound remaining at 5 uM after 30 mins in presence of NADPH by UPLC/MS/ESI analysis; type: ADME; conditions: read-out: Stability
[4] = Drug metabolism in mouse liver microsomes assessed as UGT mediated compound […] by measuring parent compound remaining at 5 uM after 60 mins in presence of UDPGA by UPLC/MS/ESI analysis; type: ADME; conditions: 1 h
How it was run: (§1)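 Metabolic stability was run with mouse liver microsomal fraction (S9) and read as percent parent compound remaining over incubation time. Diclofenac served as the reference compound.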

[5] = Drug metabolism in mouse liver microsomes assessed as UGT mediated compound […] by measuring parent compound remaining at 5 uM after 30 mins in presence of UDPGA by UPLC/MS/ESI analysis; type: ADME; conditions: 0.5 h; how it was run: as §1
[6] = Drug metabolism in human plasma assessed as parent compound remaining after 30 mins by UPLC/MS/ESI analysis; type: ADME, cell-free; conditions: for remaining at 0.5 h: read-out: Stability
[7] = Drug metabolism in mouse liver microsomes assessed as CYP450 mediated compound […] by measuring parent compound remaining at 5 uM after 60 mins in presence of NADPH by UPLC/MS/ESI analysis; type: ADME; conditions: read-out: Stability
[8] = Drug metabolism in mouse liver microsomes assessed as CYP450 mediated compound […] by measuring parent compound remaining at 5 uM after 15 mins in presence of NADPH by UPLC/MS/ESI analysis; type: ADME; conditions: read-out: Stability
[9] = Drug metabolism in human liver microsomes assessed as CYP450 mediated compound […] by measuring parent compound remaining at 5 uM after 30 mins in presence of NADPH by UPLC/MS/ESI analysis; type: ADME; conditions: read-out: Stability
[10] = Drug metabolism in mouse liver microsomes assessed as UGT mediated compound […] by measuring parent compound remaining at 5 uM after 15 mins in presence of UDPGA by UPLC/MS/ESI analysis; type: ADME; conditions: 0.25 h; how it was run: as §1
[11] = Drug metabolism in human liver microsomes assessed as CYP450 mediated compound […] by measuring parent compound remaining at 5 uM after 15 mins in presence of NADPH by UPLC/MS/ESI analysis; type: ADME; conditions: read-out: Stability
[12] = Drug metabolism in human liver microsomes assessed as UGT mediated compound […] by measuring parent compound remaining at 5 uM after 60 mins in presence of UDPGA by UPLC/MS/ESI analysis; type: ADME; conditions: read-out: Stability
[13] = Drug metabolism in human liver microsomes assessed as CYP450 mediated compound […] by measuring parent compound remaining at 5 uM after 60 mins in presence of NADPH by UPLC/MS/ESI analysis; type: ADME; conditions: read-out: Stability
[14] = Drug metabolism in human liver microsomes assessed as UGT mediated compound […] by measuring parent compound remaining at 5 uM after 15 mins in presence of UDPGA by UPLC/MS/ESI analysis; type: ADME; conditions: read-out: Stability
[15] = Drug metabolism in human liver microsomes assessed as UGT mediated compound […] by measuring parent compound remaining at 5 uM after 30 mins in presence of UDPGA by UPLC/MS/ESI analysis; type: ADME; conditions: read-out: Stability
[16] = Drug metabolism in human plasma assessed as parent compound remaining after 15 mins by UPLC/MS/ESI analysis; type: ADME, cell-free; conditions: for remaining at 0.25 h: read-out: Stability
[17] = Drug metabolism in human plasma assessed as parent compound remaining after 60 mins by UPLC/MS/ESI analysis; type: ADME, cell-free; conditions: read-out: Stability
[18] = Drug metabolism in human plasma assessed as parent compound remaining after 1440 mins by UPLC/MS/ESI analysis; type: ADME, cell-free; conditions: for remaining at 24 h: read-out: Stability
How it was run: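 Compound incubated in human plasma for 24 h at 37 °C, and the fraction of parent compound remaining was determined.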

[19] = tested on: Trypanosoma brucei brucei; assay: Antitrypanosomal activity against Trypanosoma brucei brucei Squib 427 assessed as reduction in parasite growth at 7 to 14 times IC50 after 18 to 48 hrs resazurin dye-based fluorimetric analysis; type: functional, organism-based
How it was run: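 In vitro time course of T. b. brucei growth in the presence of compound, with parasite growth expressed as % of control.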

[20] = tested on: Trypanosoma brucei brucei; assay: Antitrypanosomal activity against Trypanosoma brucei brucei Squib 427 infected in Swiss mouse assessed as mean survival days at 10 mg/kg, ip administered as single dose for 5 days; type: functional
How it was run: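 Acute mouse infection model with T. b. brucei. Dosing ran for 5 days after infection, orally or intraperitoneally, once or twice daily. Groups were 3 mice each, with vehicle-treated infected controls. The read-out was mean survival time in days, plus the number of survivors on day 14 post-infection.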

[21] = tested on: Trypanosoma brucei brucei; assay: Antitrypanosomal activity against Trypanosoma brucei brucei Squib 427 infected in Swiss mouse assessed as mouse survival at 10 mg/kg, ip administered as single dose for 5 days and measured on day 14 post infection; type: functional, organism-based
How it was run: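 Acute T. b. brucei mouse infection model. Dosing was PO or IP at 10–50 mg/kg, once (SID) or twice (BID) daily for 5 days after infection, with 3 mice per group. […] Read-outs were mean survival time and survivors on day 14 post infection.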

SMILES | IC50 [1] [µM] | IC50 [2] [µM] | IC50 (Peritoneal macrophage) [µM] | IC50 (Plasmodium falciparum) [µM] | IC50 (Leishmania infantum) [µM] | IC50 (Trypanosoma cruzi) [µM] | other results
Cc1cc(C)c(Oc2nc(N)nc(Oc3ccc(F)cc3)n2)c(C)c1 | 4.3 | > 64 | 8 | > 64 | 8.1 | > 64 | 
Cc1ccc(Oc2nc(N)nc(Nc3ccc(C#N)cc3)n2)cc1 |  | > 64 | > 64 | > 64 | > 64 | 8 | 
Cc1ccc(Oc2nc(N)nc(Nc3ccccc3)n2)cc1 | 1.1 | > 64 | 32 | > 64 | 32.5 | > 64 | 
Cc1ccc(Nc2nc(N)nc(Nc3ccc(C#N)cc3)n2)cc1 | > 64 | > 64 | > 64 | > 64 | > 64 | > 64 | 
Cc1cc(Br)c(Nc2nc(N)nc(Nc3ccc(F)cc3)n2)c(Br)c1 | 7.1 | 6.7 | > 64 | > 64 | > 64 | > 64 | 
Cc1ccc(Oc2nc(N)nc(Nc3ccc(F)cc3)n2)cc1 | 0.4 | > 64 | 32 | > 64 | 32.5 | > 64 | remaining at 0.5 h, 5 µM [3]: 28%; Stability [4]: 110%; Stability [5]: 104%; remaining at 0.5 h [6]: 94%; remaining at 1 h, 5 µM [7]: 10.5%; remaining at 0.25 h, 5 µM [8]: 57%; remaining at 0.5 h, 5 µM [9]: 99%; Stability [10]: 91%; remaining at 0.25 h, 5 µM [11]: 107%; remaining at 1 h, 5 µM [12]: 94%; remaining at 1 h, 5 µM [13]: 113%; remaining at 0.25 h, 5 µM [14]: 96%; remaining at 0.5 h, 5 µM [15]: 105%; remaining at 0.25 h [16]: 104%; remaining at 1 h [17]: 101%; remaining at 24 h [18]: 95%
Nc1nc(Nc2ccc(F)cc2)nc(Nc2ccc(F)cc2)n1 | 2.8 | > 64 | > 64 | > 64 | > 64 | > 64 | 
O=C(O)Cc1ccccc1Nc1c(Cl)cccc1Cl [DICLOFENAC] |  |  |  |  |  |  | Stability [4]: 30%; Stability [5]: 28%; Stability [10]: 38%
Cc1cc(C)c(Oc2ncnc(Nc3ccc(F)cc3)n2)c(C)c1 | 31.1 | 8 | > 64 | 29.6 | 10.8 | 7.9 | 
Cc1cc(C)c(Oc2nc(N)nc(Nc3ccc(Cl)cc3)n2)c(C)c1 | 1.5 | 6.4 | 8 | 26.6 | 8.1 | 3.1 | 
Cc1ccc(C(=O)Nc2ccc(S(=O)(=O)O)c3cc(S(=O)(=O)O)cc(S(=O)(=O)O)c23)cc1NC(=O)c1cccc(NC(=O)Nc2cccc(C(=O)Nc3cc(C(=O)Nc4ccc(S(=O)(=O)O)c5cc(S(=O)(=O)O)cc(S(=O)(=O)O)c45)ccc3C)c2)c1 [SURAMIN] |  |  |  |  |  |  | Activity [19]: Active; MST [20]: > 7 days; Activity [21]: Active
Cc1ccc(Oc2nc(N)nc(Nc3ccc(F)cc3)n2)c(Cl)c1 | 0.5 | > 64 | 32 | 51.7 | 27.3 | 7.8 | remaining at 0.5 h, 5 µM [3]: 6%; Stability [4]: 113%; Stability [5]: 109%; Stability ([6]; 0.5 h): 124%; remaining at 1 h, 5 µM [7]: 1.4%; remaining at 0.25 h, 5 µM [8]: 25%; remaining at 0.5 h, 5 µM [9]: 87%; Stability [10]: 108%; remaining at 0.25 h, 5 µM [11]: 90%; remaining at 1 h, 5 µM [12]: 79%; remaining at 1 h, 5 µM [13]: 67%; remaining at 0.25 h, 5 µM [14]: 88%; remaining at 0.5 h, 5 µM [15]: 88%; Stability ([16]; 0.25 h): 121%; remaining at 1 h [17]: 117%; remaining at 24 h [18]: 100%
Cc1cc(C)c(Oc2nc(N)nc(Nc3ccc(F)cc3)n2)c(C)c1 | 0.3 | > 64 | > 64 | > 64 | > 64 | > 64 | remaining at 0.5 h, 5 µM [3]: 4%; Stability [4]: 112%; Stability [5]: 102%; remaining at 0.5 h [6]: 104%; remaining at 1 h, 5 µM [7]: 0.3%; remaining at 0.25 h, 5 µM [8]: 22%; remaining at 0.5 h, 5 µM [9]: 33%; Stability [10]: 94%; remaining at 0.25 h, 5 µM [11]: 53%; remaining at 1 h, 5 µM [12]: 91%; remaining at 1 h, 5 µM [13]: 13%; remaining at 0.25 h, 5 µM [14]: 95%; remaining at 0.5 h, 5 µM [15]: 118%; remaining at 0.25 h [16]: 100%; remaining at 1 h [17]: 115%; Stability ([18]; 24 h): 151%
Cc1cc(F)cc(C)c1Nc1nc(N)nc(Nc2ccc(C#N)cc2)n1 | 7.9 | 23.7 | 32 | 8.3 | 9.5 | 7.9 | 
Cc1cc(C)c(Oc2ncnc(Nc3ccccc3)n2)c(C)c1 | 32.5 | 17.8 | 32 | 31.5 | 24 | 8.2 | 
Cc1cc(C)c(Oc2nc(N)nc(Nc3c(F)cccc3F)n2)c(C)c1 | > 64 | > 64 | 32 | > 64 | 32.5 | > 64 | 
Cc1ccc(Nc2nc(N)nc(Nc3c(Br)cc(C)cc3Br)n2)cc1 | 9.1 | 8.1 | 32 | > 64 | 32.5 | > 64 | 
CC/C(=C(\c1ccccc1)c1ccc(OCCN(C)C)cc1)c1ccccc1 [TAMOXIFEN] |  | 10.2 |  |  |  |  | 
CC1CS(=O)(=O)CCN1/N=C/c1ccc([N+](=O)[O-])o1 (configuration not stated) [NIFURTIMOX] |  |  |  |  |  | 0.9 | 
CNc1nc(Nc2ccc(F)cc2)nc(Oc2c(C)cc(C)cc2C)n1 | 10.9 | > 64 | 32 | 20.2 | 24 | 7.8 | 
Nc1nc(Nc2ccc(F)cc2)nc(Sc2ccc(F)cc2)n1 | > 64 | > 64 | 8 | > 64 | 8.1 | 6.9 | 
Cc1cc(C)c(Oc2nc(Nc3ccc(F)cc3)nc(N3CCCCC3)n2)c(C)c1 | 8.2 | > 64 | 32 | 5.4 | 8.1 | 2.4 | 
N#Cc1ccc(Nc2nc(N)nc(Nc3ccc(F)cc3)n2)cc1 | 39.8 | > 64 | 32 | 26.4 | 32.5 | 9 | 
Cc1cc(C)c(Oc2nc(N)nc(Nc3ccc(C(F)(F)F)cc3)n2)c(C)c1 | 6.9 | 6.5 | 8 | 8.8 | 8.1 | 2.4 | 
Cc1cc(C)c(Oc2nc(N)nc(Nc3cc(F)cc(F)c3)n2)c(C)c1 | 1.3 | 4.4 | 8 | 17.4 | 8.1 | 2.3 | 
Cc1ccc(Nc2nc(N)nc(Nc3ccc(C#N)cc3)n2)c(Cl)c1 | 7.7 | > 64 | > 64 | 29.8 | 50.8 | > 64 | 
